Assay [1] has as its target T1, Gastrin/cholecystokinin type B receptor (Rattus norvegicus, UniProt P30553).
T1 sequence (P30553 whole entry): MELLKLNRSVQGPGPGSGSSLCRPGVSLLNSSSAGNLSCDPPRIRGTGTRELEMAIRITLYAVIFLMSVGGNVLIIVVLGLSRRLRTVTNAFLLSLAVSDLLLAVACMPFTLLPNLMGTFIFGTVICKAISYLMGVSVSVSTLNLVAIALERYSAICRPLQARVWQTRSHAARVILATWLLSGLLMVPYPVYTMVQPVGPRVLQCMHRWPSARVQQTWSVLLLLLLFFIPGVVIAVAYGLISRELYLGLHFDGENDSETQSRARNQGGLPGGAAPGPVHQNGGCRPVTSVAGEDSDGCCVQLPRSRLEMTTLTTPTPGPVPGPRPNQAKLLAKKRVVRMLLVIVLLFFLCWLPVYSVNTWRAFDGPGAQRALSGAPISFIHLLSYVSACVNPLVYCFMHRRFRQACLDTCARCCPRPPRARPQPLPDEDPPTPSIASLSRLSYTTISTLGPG
Kind of assay: Inhibition of [3H]pCCK-8 specific binding cholecystokinin type B receptor in rat cerebral cortex membranes. The class given is cell membranes, Membrane. The method in brief:
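Rat brain cortex homogenized in 50 mM Tris-HCl pH 7.4 with 5 mM MgCl2, centrifuged twice at 100 000g, 35 min, 4 °C. Membranes (0.45 mg protein/tube) incubated with 1 nM [3H]pCCK-8 plus bacitracin 0.2 mg/mL, 60 min, 25 °C. Seven test concentrations in triplicate, at least three experiments.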

The species named for the next assay is Rattus norvegicus. Kind of assay: Inhibition of amylase release stimulated by CCK-8 (0.1 nM) in dispersed pancreatic acini. Format: functional. The method in brief: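 Pancreatic acini prepared by collagenase digestion (two 6 min incubations, 37 °C). Acini were suspended in theophylline/BSA-containing buffer and incubated 30 min, 37 °C, under O2 with 0.1 nM CCK-8 and increasing compound concentrations. Released amylase was measured as a percentage of acinar content. IC50 came from linear regression of % inhibition. Three to six experiments in duplicate.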

In assay [2] the target is T2, Cholecystokinin receptor type A (Rattus norvegicus, UniProt P30551).
T2 sequence (P30551 whole entry): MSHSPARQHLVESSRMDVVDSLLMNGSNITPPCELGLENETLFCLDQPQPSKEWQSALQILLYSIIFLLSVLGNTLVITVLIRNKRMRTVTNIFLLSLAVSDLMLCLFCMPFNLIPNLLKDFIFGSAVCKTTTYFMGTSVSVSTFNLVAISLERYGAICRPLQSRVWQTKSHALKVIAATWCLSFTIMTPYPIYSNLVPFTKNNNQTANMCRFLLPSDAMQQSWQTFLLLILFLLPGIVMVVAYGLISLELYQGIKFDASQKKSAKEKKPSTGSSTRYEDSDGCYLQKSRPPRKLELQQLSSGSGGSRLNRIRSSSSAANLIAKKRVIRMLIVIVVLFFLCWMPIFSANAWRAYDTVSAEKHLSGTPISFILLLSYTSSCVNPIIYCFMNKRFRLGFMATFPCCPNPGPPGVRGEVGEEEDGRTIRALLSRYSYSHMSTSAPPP
Description: Inhibition of [3H]pCCK-8 specific binding to cholecystokinin type A receptor in rat pancreas. The procedure, abridged:
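Rat pancreas homogenized in Pipes-HCl pH 6.5 with 30 mM MgCl2, centrifuged twice at 50 000g, 10 min, 4 °C. Membranes (0.2 mg protein/tube) incubated with 0.5 nM [3H]pCCK-8, 30 mM MgCl2, bacitracin and SBTI (0.2 mg/mL each), 120 min, 25 °C. Seven test concentrations in triplicate, at least three experiments.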

As usually defined, the IC50 is the point on the concentration scale where inhibition reaches its midpoint. Read a high IC50 as a need for much substance.

Structures are written as SMILES.

Turning to `Cc1ccc(N2C(=O)C[C@H]3[C@H](NC(=O)[C@H](Cc4c[nH]c5ccccc45)NC(=O)OC(C)(C)C)CCCN3C2=O)cc1`, the half-maximal inhibitory concentration (IC50) is > 10000 nM in assay [1], 16.6 nM in the assay filed under Rattus norvegicus and 2.9 nM in assay [2].
On to `Cc1ccccc1N1C(=O)C[C@@H]2[C@@H](NC(=O)[C@H](Cc3c[nH]c4ccccc34)NC(=O)OC(C)(C)C)CCCN2C1=O`, for which the results for the half-maximal inhibitory concentration (IC50) in assay [1] and in assay [2] were > 10000 nM and > 1000 nM, respectively.
On to `CC(C)(C)OC(=O)N[C@@H](Cc1c[nH]c2ccccc12)C(=O)NC1CCCN2C(=O)N(c3cccc(C(=O)O)c3)C(=O)CC12` (stereo partly drawn), for which the results for the IC50 in assay [1] and in assay [2] were > 10000 nM and > 1000 nM, respectively.
For the compound `Cc1ccccc1N1C(=O)C[C@H]2[C@H](NC(=O)[C@H](Cc3c[nH]c4ccccc34)NC(=O)OC(C)(C)C)CCCN2C1=O`, the concentration for half-maximal inhibition (IC50) is > 10000 nM in assay [1], 1.89 nM in the assay filed under Rattus norvegicus and 0.97 nM in assay [2].
For the compound `CC(C)(C)OC(=O)N[C@@H](Cc1c[nH]c2ccccc12)C(=O)N[C@@H]1CCCN2C(=O)N(c3ccc([N+](=O)[O-])cc3)C(=O)C[C@@H]12`, the IC50 in assay [1] was > 10000 nM; in the assay filed under Rattus norvegicus, 64 nM; in assay [2] it was 12 nM.
In the case of `CN(C)c1ccc(N2C(=O)C[C@H]3[C@H](NC(=O)[C@H](Cc4c[nH]c5ccccc45)NC(=O)OC(C)(C)C)CCCN3C2=O)cc1`, the half-maximal inhibitory concentration (IC50) in assay [1] is > 10000 nM; in the assay listed under Rattus norvegicus it was 39.8 nM; in assay [2], 4.3 nM.
Take `COc1ccc(N2C(=O)CC3C(NC(=O)[C@H](Cc4c[nH]c5ccccc45)NC(=O)OC(C)(C)C)CCCN3C2=O)cc1` (stereo partly drawn): the results for the 50% inhibitory concentration (IC50) (in assay [1]; in the assay filed under Rattus norvegicus; in assay [2]) were > 10000 nM, 38.1 nM and 15.9 nM, respectively.
For `CC(C)(C)OC(=O)N[C@@H](Cc1c[nH]c2ccccc12)C(=O)N[C@@H]1CCCN2C(=O)N(Cc3ccccc3)C(=O)C[C@@H]12` [IQM-95333], the IC50 in assay [1] was > 10000 nM.
As for `CC(C)(C)OC(=O)N[C@@H](Cc1c[nH]c2ccccc12)C(=O)NC1CCCN2C(=O)N(c3cccc(O)c3)C(=O)CC12` (stereo partly drawn), the results for the IC50 in assay [1] and in assay [2] were > 10000 nM and > 1000 nM, respectively.
The corresponding values for `CC(C)(C)OC(=O)N[C@@H](Cc1c[nH]c2ccccc12)C(=O)N[C@H]1CCCN2C(=O)N(c3cccc([N+](=O)[O-])c3)C(=O)C[C@H]12` are > 10000 nM and > 1000 nM.
In the case of `Cc1cccc(N2C(=O)C[C@H]3[C@H](NC(=O)[C@H](Cc4c[nH]c5ccccc45)NC(=O)OC(C)(C)C)CCCN3C2=O)c1`, the half-inhibitory concentration (IC50) is > 10000 nM in assay [1], 10 nM in the assay filed under Rattus norvegicus and 3.98 nM in assay [2].
Consider `C[C@H](c1ccccc1)N1C(=O)C[C@@H]2[C@@H](NC(=O)[C@H](Cc3c[nH]c4ccccc34)NC(=O)OC(C)(C)C)CCCN2C1=O`, for which the results for the IC50 in assay [1] and in assay [2] were > 10000 nM and > 1000 nM, respectively.
The like results for `CC(C)(C)OC(=O)N[C@@H](Cc1c[nH]c2ccccc12)C(=O)N[C@H]1CCCN2C(=O)N(Cc3ccccc3)C(=O)C[C@H]12` were, in that order, 6150 nM and 22.7 nM.
`CCOC(=O)[C@H](Cc1ccccc1)N1C(=O)C[C@@H]2[C@@H](NC(=O)[C@H](Cc3c[nH]c4ccccc34)NC(=O)OC(C)(C)C)CCCN2C1=O`: the values for the concentration for half-maximal inhibition (IC50) in assay [1] and in assay [2] were > 10000 nM and > 1000 nM, respectively.
With `CC(C)(C)OC(=O)N[C@@H](Cc1c[nH]c2ccccc12)C(=O)N[C@@H]1CCCN2C(=O)N(c3ccccc3)C(=O)C[C@@H]12`, the IC50 is > 10000 nM in assay [1], 3.5 nM in the assay listed under Rattus norvegicus and 1.18 nM in assay [2].
Consider `Cc1ccc(N2C(=O)C[C@@H]3[C@@H](NC(=O)[C@H](Cc4c[nH]c5ccccc45)NC(=O)OC(C)(C)C)CCCN3C2=O)cc1`, for which the values for the half-maximal inhibitory concentration (IC50) in assay [1] and in assay [2] were 2320 nM and 200 nM, respectively.
In the case of `COC(=O)C(Cc1ccccc1)N1C(=O)CC2C(NC(=O)[C@H](Cc3c[nH]c4ccccc34)NC(=O)OC(C)(C)C)CCCN2C1=O` (stereo partly drawn), the IC50 was > 10000 nM in assay [1] and > 1000 nM in assay [2].
With `CN(C)c1ccc(N2C(=O)C[C@@H]3[C@@H](NC(=O)[C@H](Cc4c[nH]c5ccccc45)NC(=O)OC(C)(C)C)CCCN3C2=O)cc1`, the values for the 50% inhibitory concentration (IC50) in assay [1] and in assay [2] were 2320 nM and > 1000 nM, respectively.
For `CC(C)(C)OC(=O)N[C@@H](Cc1c[nH]c2ccccc12)C(=O)N[C@@H]1CCCN2C(=O)N(C3CCCCC3)C(=O)C[C@@H]12`, the IC50 is > 10000 nM in assay [1], 3 nM in the assay filed under Rattus norvegicus and 0.6 nM in assay [2].
Turning to `CC(C)(C)OC(=O)N[C@@H](Cc1c[nH]c2ccccc12)C(=O)N[C@H]1CCCN2C(=O)N(c3cccc4ccccc34)C(=O)C[C@H]12`, the IC50 in assay [1] is > 10000 nM; in assay [2], > 1000 nM.
The corresponding values for `CC(=O)Oc1cccc(N2C(=O)C[C@H]3[C@H](NC(=O)[C@H](Cc4c[nH]c5ccccc45)NC(=O)OC(C)(C)C)CCCN3C2=O)c1` are > 10000 nM and 70.3 nM.
Take `CN(C)c1cccc(N2C(=O)C[C@H]3[C@H](NC(=O)[C@H](Cc4c[nH]c5ccccc45)NC(=O)OC(C)(C)C)CCCN3C2=O)c1`: the values for the half-inhibitory concentration (IC50) in assay [1] and in assay [2] were > 10000 nM and 50.8 nM, respectively.
Consider `CC(C)(C)OC(=O)N[C@@H](Cc1c[nH]c2ccccc12)C(=O)N[C@@H]1CCCN2C(=O)N(c3cccc([N+](=O)[O-])c3)C(=O)C[C@@H]12`, for which the values for the half-maximal inhibitory concentration (IC50) (in assay [1]; in the assay listed under Rattus norvegicus; in assay [2]) were > 10000 nM, 49.5 nM and 44 nM, respectively.
Regarding `CC(C)(C)OC(=O)N[C@@H](Cc1c[nH]c2ccccc12)C(=O)NC1CCCN2C(=O)N(C(Cc3ccccc3)C(=O)O)C(=O)CC12` (stereo partly drawn), the IC50 in assay [1] was > 10000 nM; in assay [2], > 1000 nM.
The like results for `CC(C)(C)OC(=O)N[C@@H](Cc1c[nH]c2ccccc12)C(=O)N[C@H]1CCCN2C(=O)N(c3ccc([N+](=O)[O-])cc3)C(=O)C[C@H]12` were, in that order, > 10000 nM and > 1000 nM.
The like results for `Cc1cccc(N2C(=O)C[C@@H]3[C@@H](NC(=O)[C@H](Cc4c[nH]c5ccccc45)NC(=O)OC(C)(C)C)CCCN3C2=O)c1` were, in that order, 1320 nM and 100 nM.
Regarding `CN(C)c1cccc(N2C(=O)C[C@@H]3[C@@H](NC(=O)[C@H](Cc4c[nH]c5ccccc45)NC(=O)OC(C)(C)C)CCCN3C2=O)c1`, the IC50 in assay [1] is > 10000 nM; in assay [2] it was > 1000 nM.
As to `CSCC[C@H](NC(=O)[C@H](Cc1ccc(O)cc1)NC(=O)[C@@H](N)CC(=O)O)C(=O)NCC(=O)N[C@@H](Cc1c[nH]c2ccccc12)C(=O)N[C@@H](CCSC)C(=O)N[C@@H](CC(=O)O)C(=O)N[C@@H](Cc1ccccc1)C(N)=O`, the half-inhibitory concentration (IC50) in assay [2] stood at 1.04 nM.
On to `CC(C)(C)OC(=O)N[C@@H](Cc1c[nH]c2ccccc12)C(=O)N[C@H]1CCCN2C(=O)N(c3ccncc3)C(=O)C[C@H]12` (relative stereo), for which the IC50 in assay [1] was > 10000 nM; in assay [2] it was 386 nM.
Regarding `C[C@H](c1ccccc1)N1C(=O)C[C@H]2[C@H](NC(=O)[C@H](Cc3c[nH]c4ccccc34)NC(=O)OC(C)(C)C)CCCN2C1=O`, the IC50 in assay [1] was > 10000 nM; in the assay listed under Rattus norvegicus, 12.6 nM; in assay [2], 15 nM.
Regarding `CN1C(=O)C[C@@H]2[C@@H](NC(=O)[C@H](Cc3c[nH]c4ccccc34)NC(=O)OC(C)(C)C)CCCN2C1=O`, the IC50 in assay [1] is > 10000 nM.
Turning to `CC(C)(C)OC(=O)N[C@H](Cc1c[nH]c2ccccc12)C(=O)N[C@@H]1CCCN2C(=O)N(c3cccc4ccccc34)C(=O)C[C@@H]12`, the IC50 in assay [1] is > 10000 nM; in the assay filed under Rattus norvegicus, 93 nM; in assay [2], 15.4 nM.
As for `CC(C)(C)OC(=O)N[C@H](Cc1c[nH]c2ccccc12)C(=O)N[C@H]1CCCN2C(=O)N(c3cccc4ccccc34)C(=O)C[C@H]12`, the figures for the IC50 in assay [1] and in assay [2] were > 10000 nM and > 1000 nM, respectively.
With `C[C@@H](c1ccccc1)N1C(=O)C[C@@H]2[C@@H](NC(=O)[C@H](Cc3c[nH]c4ccccc34)NC(=O)OC(C)(C)C)CCCN2C1=O`, the IC50 is > 10000 nM in assay [1] and > 1000 nM in assay [2].
Turning to `CCOC(=O)[C@H](Cc1ccccc1)N1C(=O)C[C@H]2[C@H](NC(=O)[C@H](Cc3c[nH]c4ccccc34)NC(=O)OC(C)(C)C)CCCN2C1=O`, the figures for the IC50 in assay [1] and in assay [2] were > 10000 nM and > 1000 nM, respectively.

These data come from ChEMBL document CHEMBL1134518, “5-(Tryptophyl)amino-1,3-dioxoperhydropyrido[1,2-c]pyrimidine-based potent and selective CCK(1)receptor antagonists: structure-activity relationship studies on the substituent at N2-position” (J Med Chem, 2001).
